From ChEMBL document CHEMBL4270612, “Discovery of dual GyrB/ParE inhibitors active against Gram-negative bacteria” (Eur J Med Chem, 2018)

Tests used:
[1] = test system: Pseudomonas aeruginosa; test: Antibacterial activity against Pseudomonas aeruginosa PAO1 after 24 hrs by broth microdilution method; assay type: functional; details: PAO1, 24 h
Procedure, shortened: (§1)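 Broth microdilution per CLSI. Bacterial suspension adjusted to 1×10^6 CFU/mL in cation-adjusted Mueller–Hinton broth and mixed 1:1 with 2-fold serial compound dilutions. Final DMSO 2.5% v/v. Plates incubated at 35 °C with shaking at 140 rpm for 24 h.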

[2] = test system: Escherichia coli; test: Antibacterial activity against Escherichia coli after 24 hrs by broth microdilution method; assay type: functional; procedure, shortened: as §1
[3] = test system: Escherichia coli; test: Antibacterial activity against tolC deficient Escherichia coli after 24 hrs by broth microdilution method; assay type: functional
Procedure, shortened: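 Broth microdilution per CLSI guidelines. Inoculum adjusted to 1×10^6 CFU/mL in cation-adjusted Mueller–Hinton broth, added 1:1 to 2-fold serial compound dilutions; final DMSO 2.5% v/v. Plates incubated 35 °C, 140 rpm, 24 h.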

[4] = test system: Acinetobacter baumannii; test: (§2) Antibacterial activity against Acinetobacter baumannii ARC3495 after 24 hrs by broth microdilution method; assay type: functional; details: ARC3495, 24 h; procedure, shortened: as §1
[5] = test system: Haemophilus influenzae; test: Antibacterial activity against Haemophilus influenzae ATCC 49247 after 24 hrs by broth microdilution method; assay type: functional; details: ATCC 49247, 24 h; procedure, shortened: as §1
[6] = test system: Enterobacter cloacae; test: Antibacterial activity against Enterobacter cloacae ARC3528 after 24 hrs by broth microdilution method; assay type: functional; details: ARC3528, 24 h; procedure, shortened: as §1
[7] = test system: Staphylococcus aureus; test: Antibacterial activity against Staphylococcus aureus ATCC 29213 after 24 hrs by broth microdilution method; assay type: functional; details: ATCC 29213, 24 h; procedure, shortened: as §1
[8] = test system: Staphylococcus aureus; test: Antibacterial activity against Staphylococcus aureus ATCC 29213 after 24 hrs in presence of 2% human albumin by broth microdilution method; assay type: functional; details: ATCC 29213, 24 h
[9] = test system: Staphylococcus aureus; test: Antibacterial activity against methicillin-resistant Staphylococcus aureus FQ-R after 24 hrs by broth microdilution method; assay type: functional
Procedure, shortened: (§3)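 Broth microdilution per CLSI. Bacterial suspensions adjusted to 1×10^6 CFU/mL in cation-adjusted Mueller–Hinton broth, mixed 1:1 with 2-fold serial compound dilutions (final DMSO 2.5% v/v). Incubation 35 °C, 140 rpm, 24 h.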

[10] = test system: Staphylococcus aureus; test: Antibacterial activity against methicillin-resistant Staphylococcus aureus USA100 after 24 hrs by broth microdilution method; assay type: functional; details: USA100, 24 h; procedure, shortened: as §3
[11] = test system: Streptococcus pyogenes; test: Antibacterial activity against Streptococcus pyogenes ARC838 after 24 hrs by broth microdilution method; assay type: functional; details: ARC838, 24 h
Procedure, shortened: (§4)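 Broth microdilution per CLSI. Bacterial suspension adjusted to 1×10^6 CFU/mL in cation-adjusted Mueller–Hinton broth and mixed 1:1 with 2-fold serial compound dilutions. Plates incubated at 35 °C with shaking at 140 rpm for 24 h.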

[12] = test system: Streptococcus pneumoniae; test: Antibacterial activity against Streptococcus pneumoniae ATCC 49619 after 24 hrs by broth microdilution method; assay type: functional; details: ATCC 49619, 24 h; procedure, shortened: as §1
[13] = test system: Enterococcus faecalis; test: Antibacterial activity against Enterococcus faecalis ATCC 29212 after 24 hrs by broth microdilution method; assay type: functional; details: ATCC 29212, 24 h; procedure, shortened: as §1
[14] = test system: Candida albicans; test: Antifungal activity against Candida albicans ATCC 90028 after 24 hrs by broth microdilution method; assay type: functional; details: ATCC 90028, 24 h
[15] = test system: Pseudomonas aeruginosa; test: Antibacterial activity against Pseudomonas aeruginosa ARC003 after 24 hrs by broth microdilution method; assay type: functional; details: ARC003, 24 h; procedure, shortened: as §1
[16] = test system: Pseudomonas aeruginosa; test: Antibacterial activity against Pseudomonas aeruginosa ARC3505 after 24 hrs by broth microdilution method; assay type: functional; details: ARC3505, 24 h; procedure, shortened: as §1
[17] = test system: Pseudomonas aeruginosa; test: Antibacterial activity against Pseudomonas aeruginosa ARC3506 after 24 hrs by broth microdilution method; assay type: functional; details: ARC3506, 24 h; procedure, shortened: as §1
[18] = test system: Pseudomonas aeruginosa; test: Antibacterial activity against Pseudomonas aeruginosa ARC3511 after 24 hrs by broth microdilution method; assay type: functional; details: ARC3511, 24 h; procedure, shortened: as §4
[19] = test system: Pseudomonas aeruginosa; test: Antibacterial activity against Pseudomonas aeruginosa ARC3514 after 24 hrs by broth microdilution method; assay type: functional; details: ARC3514, 24 h; procedure, shortened: as §4
[20] = test system: Pseudomonas aeruginosa; test: Antibacterial activity against Pseudomonas aeruginosa ARC3606 after 24 hrs by broth microdilution method; assay type: functional; details: ARC3606, 24 h; procedure, shortened: as §1
[21] = test system: Pseudomonas aeruginosa; test: Antibacterial activity against Pseudomonas aeruginosa ARC3607 after 24 hrs by broth microdilution method; assay type: functional; details: ARC3607, 24 h; procedure, shortened: as §1
[22] = test system: Pseudomonas aeruginosa; test: Antibacterial activity against Pseudomonas aeruginosa ARC3611 after 24 hrs by broth microdilution method; assay type: functional; details: ARC3611, 24 h; procedure, shortened: as §1
[23] = test system: Pseudomonas aeruginosa; test: Antibacterial activity against Pseudomonas aeruginosa ARC3612 after 24 hrs by broth microdilution method; assay type: functional; details: ARC3612, 24 h; procedure, shortened: as §1
[24] = test system: Pseudomonas aeruginosa; test: Antibacterial activity against Pseudomonas aeruginosa ARC3727 after 24 hrs by broth microdilution method; assay type: functional; details: ARC3727, 24 h; procedure, shortened: as §4
[25] = test system: Pseudomonas aeruginosa; test: Antibacterial activity against Pseudomonas aeruginosa ARC3756 after 24 hrs by broth microdilution method; assay type: functional; details: ARC3756, 24 h; procedure, shortened: as §4
[26] = test system: Pseudomonas aeruginosa; test: Antibacterial activity against Pseudomonas aeruginosa ARC3916 after 24 hrs by broth microdilution method; assay type: functional; details: ARC3916, 24 h; procedure, shortened: as §1
[27] = test system: Pseudomonas aeruginosa; test: Antibacterial activity against Pseudomonas aeruginosa ARC3925 after 24 hrs by broth microdilution method; assay type: functional; details: ARC3925, 24 h; procedure, shortened: as §4
[28] = test system: Pseudomonas aeruginosa; test: Antibacterial activity against Pseudomonas aeruginosa ARC4068 after 24 hrs by broth microdilution method; assay type: functional; details: ARC4068, 24 h; procedure, shortened: as §4
[29] = test system: Acinetobacter baumannii; test: Antibacterial activity against Acinetobacter baumannii ARC2675 after 24 hrs by broth microdilution method; assay type: functional; details: ARC2675, 24 h; procedure, shortened: as §4
[30] = test system: Acinetobacter baumannii; test: Antibacterial activity against Acinetobacter baumannii ARC2728 after 24 hrs by broth microdilution method; assay type: functional; details: ARC2728, 24 h; procedure, shortened: as §1
[31] = test system: Acinetobacter baumannii; test: Antibacterial activity against Acinetobacter baumannii ARC2779 after 24 hrs by broth microdilution method; assay type: functional; details: ARC2779, 24 h; procedure, shortened: as §1
[32] = test system: Acinetobacter baumannii; test: Antibacterial activity against Acinetobacter baumannii ARC2780 after 24 hrs by broth microdilution method; assay type: functional; details: ARC2780, 24 h; procedure, shortened: as §4
[33] = test system: Acinetobacter baumannii; test: Antibacterial activity against Acinetobacter baumannii ARC3485 after 24 hrs by broth microdilution method; assay type: functional; details: ARC3485, 24 h; procedure, shortened: as §1
[34] = test system: Acinetobacter baumannii; test: Antibacterial activity against Acinetobacter baumannii ARC3486 after 24 hrs by broth microdilution method; assay type: functional; details: ARC3486, 24 h; procedure, shortened: as §1
[35] = test system: Acinetobacter baumannii; test: Antibacterial activity against Acinetobacter baumannii ARC3489 after 24 hrs by broth microdilution method; assay type: functional; details: ARC3489, 24 h; procedure, shortened: as §1
[36] = test system: Acinetobacter baumannii; test: Antibacterial activity against Acinetobacter baumannii ARC3493 after 24 hrs by broth microdilution method; assay type: functional; details: ARC3493, 24 h; procedure, shortened: as §1
[37] = test system: Acinetobacter baumannii; test: as §2; assay type: functional; details: ARC3495, 24 h; procedure, shortened: as §1; remark: listed apart in the source
[38] = test system: Acinetobacter baumannii; test: Antibacterial activity against Acinetobacter baumannii ARC3513 after 24 hrs by broth microdilution method; assay type: functional; details: ARC3513, 24 h; procedure, shortened: as §1
[39] = test system: Acinetobacter baumannii; test: Antibacterial activity against Acinetobacter baumannii ARC3515 after 24 hrs by broth microdilution method; assay type: functional; details: ARC3515, 24 h; procedure, shortened: as §1
[40] = test system: Acinetobacter baumannii; test: Antibacterial activity against Acinetobacter baumannii ARC3657 after 24 hrs by broth microdilution method; assay type: functional; details: ARC3657, 24 h; procedure, shortened: as §1
[41] = test system: Acinetobacter baumannii; test: Antibacterial activity against Acinetobacter baumannii ARC3659 after 24 hrs by broth microdilution method; assay type: functional; details: ARC3659, 24 h; procedure, shortened: as §1
[42] = test system: Acinetobacter baumannii; test: Antibacterial activity against Acinetobacter baumannii ARC3882 after 24 hrs by broth microdilution method; assay type: functional; details: ARC3882, 24 h; procedure, shortened: as §1
[43] = Protein binding in human plasma; assay type: ADME, cell-free; details: read-out: PPB (converted)
[44] = Growth inhibition of human A549 cells; assay type: cell-based

CCNC(=O)Nc1cc(-c2nc(C(F)(F)F)cs2)c(-c2cc(-c3n[nH]c(=O)o3)cnc2N2C3CCC2CN(C)C3)cn1
0.12 µg/mL: MIC [3]
> 64 µg/mL: MIC [14]
16 µg/mL: MIC [21]
2.4 µg/mL: MIC [1]
1 µg/mL: MIC [30] | MIC [31] | MIC [35] | MIC [36] | MIC [39] | MIC [41] | MIC [42]
1.2 µg/mL: MIC [2]
0.5 µg/mL: MIC [4] | MIC [32] | MIC [37]
0.211: fraction unbound [43]
2 µg/mL: MIC [15] | MIC [18] | MIC [33] | MIC [34] | MIC [40]
8 µg/mL: MIC [16] | MIC [20] | MIC [23] | MIC [25] | MIC [27] | MIC [28]
< 0.06 µg/mL: MIC [5] | MIC [7] | MIC [8] | MIC [9] | MIC [10] | MIC [11] | MIC [12] | MIC [13]
4 µg/mL: MIC [17] | MIC [19] | MIC [22] | MIC [24] | MIC [26] | MIC [29] | MIC [38]
> 40 µM: GI50 [44]
32 µg/mL: MIC [6]
